Assay outcomes deposited in PubChem BioAssay by Broad Institute.
FN deposition inh: fibronectin deposition inhibition. AH1F fibroblasts, Alexa488-fibronectin deposition fluorescence, overnight. inhibition, % at 12.6 µM. actives 0.086% (n = 350,000). AID 743247;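 active means mean inhibition across replicates of 30% or more, regardless of how many single replicates reach that level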;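 further: positive control wells lacked labelled fibronectin entirely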
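Material: AH1F fibroblasts assembling fluorescent fibronectin matrix; amount: 10000 AH1F cells/well; medium: DMEM, 2% serum; reagent: Alexa488-fibronectin, 24 nM final in well; dosing: single compound dose, delivered by pin transfer; incubation: 1 h adhesion, overnight exposure; detection: fluorescence after three HBSS washes, excitation 485 nm, emission 525 nm; measure: fibronectin deposition inhibition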
Env fusion inh: HIV envelope-mediated fusion inhibition; HeLa-JRFL Env/CEM21 cell fusion, luciferase; inhibition, % at 12.3 µM; actives 1.1% (n = 360,000); AID 651610;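 active means mean replicate inhibition score of at least 50 and every replicate individually at or above 50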;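 further: 0% = plate neutral controls and 100% = maraviroc near 300 nM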
S100A4 inh HTS: inhibitors of human S100A4 binding to myosin IIA peptide. S100A4/TAMRA-MyoIIA peptide fluorescence polarization. P26447. AID 652163. actives 0.14% (n = 360,000). inhibition, % at 10.7 µM;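 active means mean inhibition of at least 70% across replicates, with every replicate also reaching that level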
Target sequence (P26447 whole entry, looked up): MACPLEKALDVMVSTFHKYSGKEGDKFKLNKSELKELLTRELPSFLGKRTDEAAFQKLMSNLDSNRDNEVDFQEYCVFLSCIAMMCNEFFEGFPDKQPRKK
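Material: S100A4 monomer protein / Buffer or medium: 50 mM HEPES pH 7.2, 10 mM CaCl2, 100 mM KCl / Times: 5 min incubation before reading / Benchmarks: neutral control DMSO, positive control TFP / Reagent: labelled myosin peptide probe, 5 nM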
Vif inh: blocks HIV Vif function. HEK293T cells, Vif self-association by quenched fluorescence, imaging, 24 h. actives 0.35% (n = 340,000). inhibition, % at 7.49 µM. AID 602346; in the data active means inhibition above about 50%, passing the limit was not always enough
miR-122 sensor: miR-122 inhibition in Huh7 cells | activation (reporter increase), % at 12.5 µM | Huh7 miR-122 Renilla luciferase sensor, 48 h; neutral wells = 0, positive control = 100 | actives 0.3% (n = 340,000);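 active means mean replicate activation score at least 90 and every replicate individually at or above 90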;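 further: higher luciferase means less miR-122 activity so hits act as miR-122 inhibitors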
Ecoli rRNA inh: selective bacterial rRNA inhibition in E. coli; E. coli WT GFP vs humanized-ribosome RFP mutants, fluorescence, 24 h; hits give low values; DMSO median 0, no signal -100; GFP signal change (wild-type ribosome), % (test concentration not listed); actives 1.6% (n = 350,000);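 active means significant combined selectivity score with lowered wild-type GFP, culture density cut under 30%, mutant RFP and density less affected; inactive means any of these conditions unmet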
* marks the source's active call; other numbers are inactive results; [ ] = another dose, or the depositor's remark. An excerpt weighted towards active compounds, which were near 2.6% of everything screened.

`CCOC(=O)c1sc(N=NC2=C(O)CCCC2=O)c(C(=O)OCC)c1C` gave FN deposition inh 0, Env fusion inh -6, S100A4 inh HTS -3, Vif inh 2, miR-122 sensor -4 and Ecoli rRNA inh -26*.
CN(C)C(=O)c1cccc(-c2ccc([C@@H]3[C@@H](CO)N4C(=O)CN(C(=O)C5CCCCC5)C[C@H]34)cc2)c1 was read as FN deposition inh 5, S100A4 inh HTS 20 and Ecoli rRNA inh 5.
`C/C=C/c1ccc([C@H]2[C@H]3CN(Cc4ccc(C(=O)OC)cc4)CC(=O)N3[C@H]2CO)cc1` gave S100A4 inh HTS 11 and Ecoli rRNA inh -3.
For CN(C)C(=O)c1ccc(-c2ccc(C3[C@H]4CNC[C@@H]3N4S(=O)(=O)c3ccccc3F)cc2)cc1 (stereo not given in full) the results were FN deposition inh 2, S100A4 inh HTS -33 and Ecoli rRNA inh -1.
Screening CCN(Cc1nc2cc(Cl)ccc2c(=O)[nH]1)C(=O)c1nn(C)c(=O)c2ccccc12 returned FN deposition inh -1, Env fusion inh 4, S100A4 inh HTS -12, Vif inh 9, miR-122 sensor 4 and Ecoli rRNA inh 12.
`Cc1noc(C)c1NC(=O)N(C)C[C@H]1OCc2ccccc2-c2ccccc2C(=O)N([C@@H](C)CO)C[C@H]1C` gave FN deposition inh -12 and Ecoli rRNA inh -2.
`CC(=O)N(C)C[C@H]1Oc2ncc(-c3ccccc3F)cc2C(=O)N([C@@H](C)CO)C[C@@H]1C` gave FN deposition inh -2, Env fusion inh -24[16.7 µM], S100A4 inh HTS 24, miR-122 sensor -2[16.7 µM] and Ecoli rRNA inh 2.
For O=C(COC(=O)CCSc1ccccc1)NCc1ccccc1 the results were FN deposition inh 5, Env fusion inh 6, S100A4 inh HTS -1, Vif inh -15, miR-122 sensor 14 and Ecoli rRNA inh 1.
For C[C@@]12C(=O)N(Cc3ccccc3)CC(=O)N1[C@H]1c3cc(Cl)ccc3OC[C@@H]1[C@@H]2c1ccccc1 the results were FN deposition inh 8, Env fusion inh 61*, S100A4 inh HTS -8, Vif inh 10, miR-122 sensor 0 and Ecoli rRNA inh 8.
`CO[C@@H]1CN(C)C(=O)c2ccc(NS(C)(=O)=O)cc2OC[C@@H](C)N(S(C)(=O)=O)C[C@H]1C` gave FN deposition inh -5, Env fusion inh 2[16.7 µM], S100A4 inh HTS -6 and Ecoli rRNA inh 2.
Screening S=c1[nH]nc(-c2cc(-c3ccccc3)n[nH]2)n1/N=C/c1ccc(Cl)cc1 returned FN deposition inh -8, Env fusion inh -9, S100A4 inh HTS -1, Vif inh -4, miR-122 sensor 0 and Ecoli rRNA inh -4.
C[C@@H]1CCCCO[C@H](CN(C)Cc2ccccc2)[C@@H](C)CN([C@@H](C)CO)C(=O)c2cc(NC(=O)Nc3ccc(C(F)(F)F)cc3)ccc2O1 was read as FN deposition inh 4, Env fusion inh 88*[16.7 µM], S100A4 inh HTS 0, miR-122 sensor -20[16.7 µM] and Ecoli rRNA inh 6.
CNC(=O)C[C@@H]1CC[C@@H]2[C@@H](COc3ccc(NC(=O)c4ccc(C(F)(F)F)cc4)cc3C(=O)N2C)O1 was read as FN deposition inh -16, Env fusion inh 12[16.7 µM], miR-122 sensor 17[16.7 µM] and Ecoli rRNA inh -3.
For CCCCCCCCN1C(=O)[C@@H](CC(=O)NCc2cccc3ccccc23)C[C@@]2(C(=O)OC)C1=C[C@H](C(C)(C)C)O[C@@H]2C the results were FN deposition inh 7, Env fusion inh 63*, S100A4 inh HTS 1 and Ecoli rRNA inh 7.
For CC[C@@]1(C(=O)OC)N[C@H](CN(C)C(=O)Nc2ccccc2)[C@@H]2C(=O)N(Cc3ccccc3)C(=O)[C@@H]21 the results were FN deposition inh -5, Env fusion inh 60*, S100A4 inh HTS 9, Vif inh 13 and Ecoli rRNA inh -2.
Screening Cc1ccc(C(=O)Nc2cccc(C(O)c3ccccc3)c2)cc1 (stereo not given) returned FN deposition inh -1, Env fusion inh 11, S100A4 inh HTS 2, Vif inh 1 and Ecoli rRNA inh -33*.
`O=C(O)c1cc([N+](=O)[O-])ccc1NCCc1ccccc1` gave FN deposition inh -4, Env fusion inh 8, S100A4 inh HTS -7, Vif inh 2 and Ecoli rRNA inh -42*.
`CC(C)CNC(=S)NC1CCCC1` gave FN deposition inh 10, Env fusion inh -28, Vif inh 63* and miR-122 sensor -9.
C[C@@H]1CN([C@@H](C)CO)C(=O)c2cc(C3=CCCCC3)cnc2O[C@@H]1CN(C)Cc1ccncc1 was read as Env fusion inh -6[16.7 µM], S100A4 inh HTS 6, miR-122 sensor 12[16.7 µM] and Ecoli rRNA inh -1.
CCC(=O)Nc1ccc2c(c1)OC[C@@H](C)N(C(=O)C1CCC1)C[C@H](C)[C@H](OC)CN(C)C2=O was read as FN deposition inh 3, S100A4 inh HTS -8 and Ecoli rRNA inh 0.
CN1C2CCC1/C(=C\c1ccc(F)cc1)C(=O)/C2=C/c1ccc(F)cc1 was read as FN deposition inh -6, Env fusion inh 0 and Vif inh -1.
O=C(CSc1nnc(Cc2cccs2)n1Cc1ccco1)Nc1ccc(Cl)cc1Cl was read as FN deposition inh 13, Env fusion inh 59*, Vif inh 7 and miR-122 sensor 21.
Screening COc1ccc(S(=O)(=O)N(C)C[C@@H]2Oc3ccc(NC(=O)Cc4cn(C)c5ccccc45)cc3CC(=O)N([C@H](C)CO)C[C@@H]2C)cc1 returned Env fusion inh 76*[16.7 µM], S100A4 inh HTS -1, miR-122 sensor -3[16.7 µM] and Ecoli rRNA inh -1.
Screening O=C(N/N=C/c1ccccc1C(=O)O)c1cccc(S(=O)(=O)Nc2cc(Cl)ccc2Cl)c1 returned FN deposition inh 3, Env fusion inh 4, S100A4 inh HTS -3, Vif inh 1, miR-122 sensor -8 and Ecoli rRNA inh -19*.
`CCCNC(=O)N1CCC2(CC1)CN(C(=O)CC)[C@@H](CO)c1c2c2ccc(OC)cc2n1C` gave S100A4 inh HTS 5 and Ecoli rRNA inh -1.
Screening CC1=CC(=O)N(c2cccc(C(F)(F)F)c2)C1c1ccc(Cl)cc1 (stereo not given) returned FN deposition inh 6, Env fusion inh 66*, Vif inh -4 and miR-122 sensor -7.
`COC(=O)CN1C(c2ccc(OC)cc2)=Nc2ccc(Cl)cc2C1c1ccccc1` (stereo not given) gave FN deposition inh -9, Env fusion inh 1 and Vif inh 0.
For O=C(CCCCCn1c(=S)[nH]c2ccc(N3CCOCC3)cc2c1=O)NCc1ccccc1Cl the results were FN deposition inh -4, Env fusion inh -16, S100A4 inh HTS 0, Vif inh active, miR-122 sensor 6 and Ecoli rRNA inh -10.
